What was measured:
[1] = biological target: T1, Progesterone receptor (Rattus norvegicus) (UniProt Q63449); assay: Tissue distribution in liver 3 hr after [18F]-4 injection into estrogen-primed immature rats; assay type: functional, tissue-based
T1 sequence (whole entry): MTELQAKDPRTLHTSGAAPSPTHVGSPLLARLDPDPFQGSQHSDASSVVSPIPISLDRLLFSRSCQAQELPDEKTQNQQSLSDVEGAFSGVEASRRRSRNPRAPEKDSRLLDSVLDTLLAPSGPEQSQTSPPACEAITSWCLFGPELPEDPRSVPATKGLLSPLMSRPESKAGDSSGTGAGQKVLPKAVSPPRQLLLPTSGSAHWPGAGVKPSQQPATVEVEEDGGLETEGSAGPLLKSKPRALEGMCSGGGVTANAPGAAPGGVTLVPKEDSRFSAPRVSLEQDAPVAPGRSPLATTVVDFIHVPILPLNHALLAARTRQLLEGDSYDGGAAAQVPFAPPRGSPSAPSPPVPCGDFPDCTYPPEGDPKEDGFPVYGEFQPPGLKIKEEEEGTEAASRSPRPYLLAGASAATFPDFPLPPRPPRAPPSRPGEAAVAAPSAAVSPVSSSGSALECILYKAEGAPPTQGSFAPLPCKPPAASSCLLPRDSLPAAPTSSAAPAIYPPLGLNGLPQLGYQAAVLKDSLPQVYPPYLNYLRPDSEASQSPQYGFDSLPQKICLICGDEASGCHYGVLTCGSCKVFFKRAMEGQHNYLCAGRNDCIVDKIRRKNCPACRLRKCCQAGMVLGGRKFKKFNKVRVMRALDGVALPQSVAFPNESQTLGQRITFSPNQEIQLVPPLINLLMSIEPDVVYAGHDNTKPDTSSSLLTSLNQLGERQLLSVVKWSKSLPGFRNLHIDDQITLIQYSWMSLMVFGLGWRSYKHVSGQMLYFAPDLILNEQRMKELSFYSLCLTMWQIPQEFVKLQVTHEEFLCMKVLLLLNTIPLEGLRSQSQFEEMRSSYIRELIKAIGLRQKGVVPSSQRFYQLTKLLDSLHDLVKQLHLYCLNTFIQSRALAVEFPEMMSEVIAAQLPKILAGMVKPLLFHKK
Procedure, shortened: (§1)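 Immature female Sprague-Dawley rats, estradiol-primed (5 μg s.c. in 20% ethanol/sunflower oil, two successive days, used 24 h later). Tracer (30 Ci/mmol) in 10% ethanol/saline was injected iv into the tail vein under ether anesthesia. Animals were decapitated 3 h postinjection; organs weighed and gamma-counted. %ID/g, mean ± SD, n = 5.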

[2] = biological target: T1, Progesterone receptor (Rattus norvegicus); assay: Tissue distribution in fat 3 hr after [18F]4 injection into estrogen-primed immature rats; assay type: functional, tissue-based; conditions: Adipose tissue; procedure, shortened: as §1
[3] = biological target: T1, Progesterone receptor (Rattus norvegicus); assay: Tissue distribution in kidney 3 hr after [18F]4 injection into estrogen-primed immature rats; assay type: functional, tissue-based; procedure, shortened: as §1
[4] = biological target: T2, Mineralocorticoid receptor (Rattus norvegicus) (UniProt P22199); assay: Relative binding affinity (RBA) for mineralocorticoid receptor compared to aldosterone
T2 sequence (whole entry): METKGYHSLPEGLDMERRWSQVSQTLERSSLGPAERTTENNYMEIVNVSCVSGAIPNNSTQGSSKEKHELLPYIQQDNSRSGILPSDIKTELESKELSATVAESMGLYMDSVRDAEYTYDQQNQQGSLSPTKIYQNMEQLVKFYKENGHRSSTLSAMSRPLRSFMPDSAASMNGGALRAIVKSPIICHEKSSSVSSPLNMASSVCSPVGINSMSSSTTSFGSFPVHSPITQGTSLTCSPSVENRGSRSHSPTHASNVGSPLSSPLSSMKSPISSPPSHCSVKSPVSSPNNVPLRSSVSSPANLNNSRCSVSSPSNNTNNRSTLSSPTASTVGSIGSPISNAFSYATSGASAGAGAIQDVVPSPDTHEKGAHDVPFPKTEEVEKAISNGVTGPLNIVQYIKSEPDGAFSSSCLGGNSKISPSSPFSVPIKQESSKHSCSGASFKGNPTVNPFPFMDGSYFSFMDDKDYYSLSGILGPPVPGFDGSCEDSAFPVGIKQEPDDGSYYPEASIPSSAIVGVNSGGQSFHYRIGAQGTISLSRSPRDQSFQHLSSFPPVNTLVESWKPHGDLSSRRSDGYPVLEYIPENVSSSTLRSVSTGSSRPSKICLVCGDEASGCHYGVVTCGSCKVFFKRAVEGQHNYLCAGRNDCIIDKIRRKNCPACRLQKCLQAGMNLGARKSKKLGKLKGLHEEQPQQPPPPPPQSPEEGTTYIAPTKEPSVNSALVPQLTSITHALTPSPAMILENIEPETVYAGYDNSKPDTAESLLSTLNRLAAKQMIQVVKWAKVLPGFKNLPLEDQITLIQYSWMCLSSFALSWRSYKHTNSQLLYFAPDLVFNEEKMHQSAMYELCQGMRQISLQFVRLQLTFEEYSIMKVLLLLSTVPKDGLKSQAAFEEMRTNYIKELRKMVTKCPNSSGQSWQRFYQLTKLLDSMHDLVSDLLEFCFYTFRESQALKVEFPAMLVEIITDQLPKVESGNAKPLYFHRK

[5] = biological target: T1, Progesterone receptor (Rattus norvegicus); assay: Tissue distribution in lung 1 hr after [18F]4 injection into estrogen-primed immature rats at low dose; assay type: functional, tissue-based
Procedure, shortened: (§2)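 Estrogen-primed immature female Sprague-Dawley rats (estradiol 5 μg s.c. daily ×2, used 24 h later) were given a reduced tracer dose of 30 μCi in 0.04 mL 10% ethanol/saline, tail vein iv, under ether. Decapitated at 1 h; organs weighed and gamma-counted. Results as %ID/g or uterus/tissue ratio, mean ± SD, n = 5.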

[6] = biological target: T1, Progesterone receptor (Rattus norvegicus); assay: Relative binding affinity for progesterone receptor compared to R5020
[7] = biological target: T1, Progesterone receptor (Rattus norvegicus); assay: Tissue distribution in muscle 1 hr after [18F]4 injection into estrogen-primed immature rats at normal dose; assay type: functional, tissue-based
Procedure, shortened: (§3)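 Female Sprague-Dawley rats, 23 days old, primed with estradiol 5 μg s.c. in 20% ethanol/sunflower oil on two days and used 24 h later. Under ether, they received 51 μCi tracer (30 Ci/mmol) iv via the tail vein in 0.1 mL 10% ethanol/saline. Killed by decapitation at 1 h; tissues weighed and gamma-counted. Results as %ID/g or tissue ratios, mean ± SD, n = 5.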

[8] = biological target: T1, Progesterone receptor (Rattus norvegicus); assay: Tissue distribution in uterus/blood 1 hr after [18F]4 injection into estrogen-primed immature rats at normal dose; assay type: functional, tissue-based; procedure, shortened: as §3
[9] = biological target: T1, Progesterone receptor (Rattus norvegicus); assay: Tissue distribution in brain 3 hr after [18F]4 injection into estrogen-primed immature rats; assay type: functional, tissue-based; procedure, shortened: as §1
[10] = biological target: T1, Progesterone receptor (Rattus norvegicus); assay: Tissue distribution in uterus 1 hr after [18F]4 injection into estrogen-primed immature rats at normal dose; assay type: functional, tissue-based; procedure, shortened: as §3
[11] = biological target: T1, Progesterone receptor (Rattus norvegicus); assay: Tissue distribution in bone 1 hr after [18F]4 injection into estrogen-primed immature rats at low dose; assay type: functional, tissue-based; conditions: Bone element; procedure, shortened: as §2
[12] = biological target: T1, Progesterone receptor (Rattus norvegicus); assay: Tissue distribution in brain 1 hr after [18F]-4 injection into estrogen-primed immature rats co-injected with uterine uptake blocker (ORG 2058); assay type: functional, tissue-based
Procedure, shortened: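 Blocking group: estrogen-primed immature female Sprague-Dawley rats (estradiol 5 μg s.c. ×2 days, used 24 h later). ORG 2058 18 μg was co-injected with the tracer dose iv via tail vein, 0.2 mL injection volume in 10% ethanol/saline. Killed 1 h later; tissues weighed and gamma-counted. Results as %ID/g or ratios, mean ± SD, n = 5.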

[13] = biological target: T1, Progesterone receptor (Rattus norvegicus); assay: Tissue distribution in kidney 1 hr after [18F]4 injection into estrogen-primed immature rats at normal dose; assay type: functional, tissue-based; procedure, shortened: as §3
[14] = biological target: T1, Progesterone receptor (Rattus norvegicus); assay: Tissue distribution in muscle 1 hr after [18F]4 injection into estrogen-primed immature rats at low dose; assay type: functional, tissue-based; procedure, shortened: as §2

CC(=O)[C@@]12O[C@](C)(c3ccc(F)cc3)O[C@@H]1CC1C3CCC4=CC(=O)CC[C@]4(C)C3CC[C@@]12C (stereo partly drawn)
Injected dose/g [1]: 1.93%
Injected dose/g [2]: 5.06%
Injected dose/g [3]: 1.47%
relative binding affinity (RBA) [4]: 6
Injected dose/g [5]: 1.46%
relative binding affinity (RBA) [6]: 53
Injected dose/g [7]: 0.82%
uterus/blood ratio [8]: 6.59
Injected dose/g [9]: 0.2%
Injected dose/g [10]: 3.08%
Injected dose/g [11]: 1.77%
Injected dose/g [12]: 0.55%
Injected dose/g [13]: 2.18%
Injected dose/g [14]: 0.82%

C[C@@]1(c2ccc(F)cc2)O[C@@H]2CC3C4CCC5=CC(=O)CC[C@@H]5C4CC[C@]3(C)[C@]2(C(=O)CO)O1 (stereo partly drawn)
Injected dose/g [1]: 1.36%
Injected dose/g [2]: 1.64%
Injected dose/g [3]: 0.45%
relative binding affinity (RBA) [4]: 140
Injected dose/g [5]: 0.72%
relative binding affinity (RBA) [6]: 240
Injected dose/g [7]: 0.44%
uterus/blood ratio [8]: 14
Injected dose/g [9]: 0.06%
Injected dose/g [10]: 3.65%
Injected dose/g [11]: 0.68%
Injected dose/g [12]: 0.28%
Injected dose/g [13]: 1.42%
Injected dose/g [14]: 0.464%
